We go through six molecules from publication PMC6713505 (Science Advances, 2019).

Assay [1] has as its system FL transporter-2 (Blon_2202–2204). The assay is classed as cell-based, B. infantis JCM 1222^T. The note with it: for change in concentration of each HMO in culture supernatant (consumption): MS554 expressing FL transporter-2, growth on 0.5% (w/v) purified HMO mixture. The method, boiled down: (§1)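 The host was B. longum 105-A ΔlnbX ΔgltA carrying pMSK65, which encodes intracellular HMO-degrading exo-glycosidases. It was transformed with the transporter gene cluster or an empty vector. Cultures grew anaerobically at 37°C in MRS-CS with 0.5% (w/v) purified HMO mixture, Lac, 2′-FL, 3-FL, LDFT or LNFP I. OD600 was followed in technical duplicates. Supernatant HMOs were fluorescence-labelled and measured by HPLC against a maltoheptaose internal standard, in technical triplicates; means ± SD.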

Assay [2] concerns FL transporter-1 (Blon_0341–0343). It is filed as cell-based, B. infantis JCM 1222^T. Conditions: for change in concentration of each HMO in culture supernatant (consumption): MS554 expressing FL transporter-1, growth on 0.5% (w/v) purified HMO mixture. In outline: as §1
The test system of the next assay is B. infantis JCM 1222^T. The assay is classed as cell-based. The note with it: 0.5% (w/v) sugar. In outline:
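B. infantis JCM 1222T wild type and FL transporter mutants were grown anaerobically at 37°C in MRS-CS broth (0.34% w/v sodium ascorbate, 0.02% w/v cysteine-HCl). Each broth carried 0.5% (w/v) of Gal, 2′-FL, 3-FL, LDFT, LNFP I or purified HMO mixture. The HMO mixture was purified from pooled breast milk and contained 2% (w/w) Lac impurity. Growth was followed over time in biological duplicates, reported as means ± SD.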

Turning to `CC(=O)N[C@H]1[C@H](O[C@H]2[C@@H](O)[C@@H](CO)O[C@@H](O[C@H]3[C@H](O)[C@@H](O)C(O)O[C@@H]3CO)[C@@H]2O)O[C@H](CO)[C@@H](O[C@@H]2O[C@H](CO)[C@H](O)[C@H](O)[C@H]2O)[C@@H]1O` (mixture of isomers) [LNnT, lacto-N-neotetraose], the “change in concentration of each HMO in culture supernatant (consumption)” value (shortened to “change in concentration of each HMO”) in assay [1] and in assay [2] was “invariant” in each case.
Consider `OC[C@H]1O[C@@H](O[C@H]2[C@H](O)[C@@H](O)C(O)O[C@@H]2CO)[C@H](O)[C@@H](O)[C@H]1O` (mixture of isomers) [Lac, lactose], for which the “growth on sugar as carbon source” value in assay [1] (MS554 expressing FL transporter-2, 0.5% (w/v) sugar, OD600) is recorded as “indistinguishable from the control strain”; in assay [2] (MS554 expressing FL transporter-1, 0.5% (w/v) sugar, OD600) it was “indistinguishable from the control strain”.
As for `O=C[C@H](O)[C@@H](O)[C@@H](O)[C@H](O)CO` [Gal, galactose], the “growth of WT and the four mutants of B. infantis” value in the assay with B. infantis JCM 1222^T is recorded as “grew at similar rates”.
Consider `CC(=O)N[C@H]1[C@H](O[C@H]2[C@@H](O)[C@@H](CO)O[C@@H](O[C@@H]([C@H](O[C@@H]3O[C@@H](C)[C@@H](O)[C@@H](O)[C@@H]3O)[C@@H](O)C=O)[C@H](O)CO)[C@@H]2O)O[C@H](CO)[C@@H](O[C@@H]2O[C@@H](C)[C@@H](O)[C@@H](O)[C@@H]2O)[C@@H]1O[C@@H]1O[C@H](CO)[C@H](O)[C@H](O)[C@H]1O` [LNDFH II], for which the “change in concentration of each HMO” value in assay [1] and in assay [2] was “invariant” throughout.
On to `CC(=O)N[C@H]1[C@H](O[C@H]2[C@@H](O)[C@@H](CO)O[C@@H](O[C@H]3[C@H](O)[C@@H](O)C(O)O[C@@H]3CO)[C@@H]2O)O[C@H](CO)[C@@H](O)[C@@H]1O[C@@H]1O[C@H](CO)[C@H](O)[C@H](O)[C@H]1O` (some centres unmarked) [LNT, lacto-N-tetraose], for which the “change in concentration of each HMO” value in assay [1] and in assay [2] was “invariant” each time.
With “lacto-N-difucohexaose (LNDFH) I [LNDFH I]”, the “change in concentration of each HMO” value in assay [1] and in assay [2] was “invariant” in each case.
